{"data": "Assay results pooled from the literature", "target": "Calcium/calmodulin-dependent protein kinase type II subunit delta (CAMK2D, Homo sapiens, UniProt Q13557)", "note": "Lines come from different studies, so protocols differ."}
{"Structure (SMILES)": "CC(C)(C)c1cc(C=C(C#N)C#N)cc(Br)c1O", "assay": "enzyme activity, inhibitor", "setting": "0.5 µM", "endpoint": "remaining activity", "result": "96%"}
{"Structure (SMILES)": "COc1ncccc1-c1cnn2ccc(N3CCN(C(=O)OC(C)C)CC3)nc12", "assay": "binding, competition with immobilised ligand", "setting": "1 µM", "endpoint": "remaining binding", "result": "83%"}
{"Structure (SMILES)": "Nc1ncc(-c2nc(N3CCOCC3)nc(N3CCOCC3)n2)c(C(F)F)n1", "assay": "binding, competition with immobilised ligand", "setting": "10 µM", "endpoint": "remaining binding", "result": "66%"}
{"Structure (SMILES)": "Cn1cncc1[C@@](O)(COc1ccc(C#N)cc1-c1ccc(OC(F)(F)F)cc1)c1ccc(C#N)cc1", "assay": "cell-free assay, competition with immobilised ligand", "setting": "1 µM", "endpoint": "remaining binding", "result": "95%"}
{"Structure (SMILES)": "Cn1cc(-c2cccc(N3CCc4c(sc5c4CC(C)(C)C5)C3=O)c2CO)cc(Nc2ccncn2)c1=O", "assay": "enzyme activity, inhibitor", "setting": "1 µM", "endpoint": "inhibition", "result": "3%"}
{"Structure (SMILES)": "Cc1nn(C)cc1-c1nc2c(N3CCN(Cc4ccc(Cl)cc4)CC3)c(Cl)cnc2[nH]1", "assay": "binding, competition with immobilised ligand", "setting": "1 µM", "endpoint": "remaining binding", "result": "94%"}
{"Structure (SMILES)": "O=c1[nH]c2ccccc2n1C1CCN(Cc2ccc(-c3[nH]c4cc5ncnc5cc4nc3-c3ccccc3)cc2)CC1", "assay": "cell-free assay", "setting": "0.5 µM", "endpoint": "remaining signal", "result": "97.7%"}
{"Structure (SMILES)": "Cn1cc(-c2cc(F)cc(N3CCn4c(cc5c4CCCC5)C3=O)c2CO)cc(Nc2ccc(N3CCN(C4COC4)CC3)cn2)c1=O", "assay": "enzyme activity, inhibitor", "setting": "0.1 µM", "endpoint": "inhibition", "result": "11%"}
